In the EternaBench riboswitch data:

Tested on: MS2 coat protein
Experiment: apparent Kd, MS2 coat protein; higher = weaker binding; RNA-MaP array; FMN 200 µM where present
Procedure, shortened: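 Designs were transcribed by stalled E. coli RNA polymerase on Illumina sequencing-chip clusters. They were titrated with SNAP-549-labelled MS2 coat protein from 0.7 or 1.5 nM, doubling to 3 µM, without and then with constant ligand. Buffer: 100 mM Tris-HCl pH 7.5, 80 mM KCl, 4 mM MgCl2, BSA, DTT, yeast tRNA, Tween-20. Green signal was normalised to red-channel RNA signal and control-cluster median Fmax. Apparent Kd is the median of filtered per-cluster binding-curve fits.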

[1] = designed as: OFF switch for flavin mononucleotide, no ligand
[2] = ligand present: flavin mononucleotide, designed as: OFF switch for flavin mononucleotide
[3] = designed as: ON switch for flavin mononucleotide, no ligand
[4] = ligand present: flavin mononucleotide, designed as: ON switch for flavin mononucleotide

| Sequence | apparent Kd [1] [µM] | apparent Kd [2] [µM] | apparent Kd [3] [µM] | apparent Kd [4] [µM] |
| --- | --- | --- | --- | --- |
| UGAUCGAGAGAUCUUAGAUUCUGGUAGGAUAUACAUUAUGAAAACUUUACAUGAGGAUCACCCAUGUAGAAGGACUAGAGUCUA | 0.00774 | 0.00974 |  |  |
| AUUGUGUGAGGAUAUUAGCAGUAGACGAAUGGAGUCGUGGCUGAGAAGGCACAUGAGGAUCACCCAUGUUCCUU |  | 0.0883 |  |  |
| UUGAACAUAGGAUAUAGUUGUUUGUACAUGAGGAUCACCCAUGUUAUGUAUGUUUUGUUUCUAGAAGGAUGUUGAU | 0.0377 | 0.0323 |  |  |
| CGAGUGUGAGGAUAUCCAGCCGGUGGGAUUACGUCGACGCUGGAGAAGGCACAUGAGGAUCACCCAUGUGGACA | 0.111 | 0.234 |  |  |
| GUCUACCAGCUAGGAUAUGCAGUACAUUAAAAUGUAGAAGGAGCACGAUCCAGACAUGAGGAUCACCCAUGUGGGCGGUAGGCA | 0.0209 | 0.0186 |  |  |
| UGUAGUUCAGGAUAUGAUGUUUAAUACAUGAGGAUCACCCAUGUAGAUCCUGAAUUAACAUCAGAAGGGAAUAUUU | 0.0207 | 0.0452 |  |  |
| UUAAACGGAGGAUAUACAUUUUUUUUAUUAUCCUCAUUAAAACAUGAGGAUCACCCAUGUAGAAGGCCGAAAUU | 0.0796 | 0.292 |  |  |
| CAGUACUGAGGAUAUACAUGAGGAUCACCCAUGUGUUCCAGCUAGGAAUCUAGCAAAAGUAGAAGGCAGUACUG | 0.0259 | 0.449 |  |  |
| AUCCUACAUGAGGAUCACCCAUGUGAGGCCUCAAUAGGAUAUGCGUGUGCCUUGGCGCAUGCAGAAGGAUUGAAGC |  |  | 0.363 | 0.0525 |
| UUUAUAUUCAGAGGAUAUUAAUGUAGUAUAAUAUAAGAAGGCUGUUUGUUUUGUAAAGUUAUUAUACAUGAGGAUCACCCAUGU |  |  | 0.0184 | 0.0155 |
| UGAGCCUCGUGAGGAUAUACAUGAGGAUCACCCAUGUAAUAAAGUGAACGGAGGAAGCUCCGAAUGUAGAAGGCACGAGGCUCA | 0.0601 | 0.372 |  |  |
| GGGUUACAUGAGGAUCACCCAUGUGAGGAUAUGAUACUAUGUACUUCGGUACAUAGUAUCAGAAGGCACAUAAA | 0.124 | 0.122 |  |  |
| GCACGACAUGUAGGAUAUCGAGCGCCGGGCGCUCGAGAAGGACAUGAGGAUCACCCAUGUAUUCUGAGUGACCGAGGUCGUGCA | 0.0539 | 0.557 |  |  |
| AGCUGUGGCCGAGGAUAUCUAACUUCAAUAACCGAAAUAUAAUCGGACAUGAGGAUCACCCAUGUAGAGAAGGCGGUCUCAGCA | 0.0152 | 0.0201 |  |  |
| GAGUUGAAGUUAGGAUAUUGGAUAGGGACGGAAUAAGAAGGAGCAAGACAUGAGGAUCACCCAUGUGUAGAAGAAGAGAUCCUC | 0.352 | 0.227 |  |  |
| GAGAGAGGAUGAGGAUAUGCAGUAAUAAUGAUAGCAGAAGGCAUAGACAUGAGGAUCACCCAUGUGGGAAUAAUCCAGAGAGAG |  |  | 0.188 | 0.272 |
| CCGUUACAUGAGGAUCACCCAUGUGAGGAUAUCGAUGUGACUAGCAGCGUGCGGGACUCGAGAAGGCACUUGGC | 0.0578 | 0.0415 |  |  |
| GGUCUGAGAGGAUAUACAUGAAAAAAAAAAGUAAGAUCCCUACAUGAGGAUCACCCAUGUAGAAGGCUCUGAUA | 0.0338 | 0.0339 |  |  |
| GCGUAACAUGAGGAUCACCCAUGUACCCGAGAAUUCGGGUGUAGAAGGGUGACCGGUCGUUUGGCACAGGAUAUACACGUUGUG |  |  | 0.0301 | 0.0168 |
| CGGUAAACCACAGGAUAUGGCUAGUAUAACUAGCCAGAAGGGUGGUCGAAACCAUGUAAAUACAUGAGGAUCACCCAUGUAUCC |  |  | 0.496 | 0.0476 |
| UGGUACUAGGGAGGAUAUGGGAAUAUACAUGAGGAUCACCCAUGUUUAAGAAUGCCGAGAGGCAACUAGAAGGCCCUAGUACCU |  |  | 0.0111 | 0.00485 |
| GGCCCGUCUGUUAGGAUAUUGUCGAACUUUAGCGGCGAGAAGGAACAUGAGGAUCACCCAUGUCCCAACUGGGA | 0.0255 | 0.196 |  |  |
| ACAUUUUAUGCAGGAUAUUGACAUAUAUUUAAACAAGAAGGGCAUUACAUGAGGAUCACCCAUGUUAUAAUGGUAUAUAAGUUC | 0.0214 | 0.0192 |  |  |
